Results published in ChEMBL document CHEMBL1932938, “From COX-2 inhibitor nimesulide to potent anti-cancer agent: synthesis, in vitro, in vivo and pharmacokinetic evaluation” (Eur J Med Chem, 2012).
The source made the active and inactive calls. The rule behind the calls is not given here.

Assays:
OVCAR-8 = assay: Growth inhibition of human OVCAR8 cells after 48 hrs by SRB assay; type: functional
CAKI-1 = assay: Growth inhibition of human Caki1 cells after 48 hrs by SRB assay; type: functional
A549 = assay: Growth inhibition of human A549 cells after 48 hrs by SRB assay; type: functional
SK-BR-3 [1] = assay: Cell cycle arrest in human SK-BR-3 cells assessed as accumulation at G2/M phase at 5 uM after 6 hrs using propidium iodide staining by FACS analysis; type: functional
Method in brief: (§1)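 SKBR-3 cells in RPMI1640 with 10% heat-inactivated FBS at 37 °C and 5% CO₂ were treated for the stated times. Cells were fixed overnight in 70% EtOH at −20 °C, then stained with propidium iodide buffer (38 mM sodium citrate pH 7.5, 69 µM PI, 120 µg/mL RNase A) for 15 min at room temperature in the dark. Up to 1×10⁴ gated cells were analyzed by flow cytometry, giving percent distribution per phase.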

SK-BR-3 [2] = assay: Cell cycle arrest in human SK-BR-3 cells assessed as accumulation at G1 phase at 0.50 uM after 3 hrs using propidium iodide staining by FACS analysis; type: functional; method in brief: as §1
SK-MEL-28 = assay: Growth inhibition of human SK-MEL-28 cells after 48 hrs by SRB assay; type: functional
SK-BR-3 [3] = assay: Cell cycle arrest in human SK-BR-3 cells assessed as accumulation at G1 phase at 0.50 uM after 6 hrs using propidium iodide staining by FACS analysis; type: functional; method in brief: as §1
SK-BR-3 [4] = assay: Cell cycle arrest in human SK-BR-3 cells assessed as accumulation at G1 phase at 5 uM after 3 hrs using propidium iodide staining by FACS analysis; type: functional; method in brief: as §1
SK-BR-3 [5] = assay: Cell cycle arrest in human SK-BR-3 cells assessed as accumulation at Sub-G1 phase at 0.25 uM after 6 hrs using propidium iodide staining by FACS analysis; type: functional
HT-29 [6] = assay: Antitumor activity against human HT-29 cells xenografted in BALB/c athymic nu/nu mouse assessed as decrease in tumor size at 5 mg/kg/day, ip administered 5 times per week for 3 weeks; type: functional, organism-based
Method in brief: (§2)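 Athymic BALB/c nu/nu mice received s.c. HT29 cells in Matrigel, 200 µL per site at two flank sites. Treatment started at ~200 mm³: 5 mg/kg/d i.p., five times weekly for three weeks, in 1% DMSO/sesame oil; controls got vehicle. Three mice per group. Tumors were measured twice weekly by caliper, volume = width²×length/2. Tumors were excised and weighed at the end.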

SK-BR-3 [7] = assay: Cell cycle arrest in human SK-BR-3 cells assessed as accumulation at S phase at 5 uM after 18 hrs using propidium iodide staining by FACS analysis; type: functional
SK-BR-3 [8] = assay: Cell cycle arrest in human SK-BR-3 cells assessed as accumulation at G1 phase at 0.10 uM after 3 hrs using propidium iodide staining by FACS analysis; type: functional; method in brief: as §1
NCI/ADR-RES = assay: Growth inhibition of human NCI/ADR-RES cells after 48 hrs by SRB assay; type: functional
ACHN = assay: Growth inhibition of human ACHN cells after 48 hrs by SRB assay; type: functional
M14 = assay: Growth inhibition of human M14 cells after 48 hrs by SRB assay; type: functional
NCI-H23 = assay: Growth inhibition of human NCI-H23 cells after 48 hrs by SRB assay; type: functional
OVCAR-5 = assay: Growth inhibition of human OVCAR5 cells after 48 hrs by SRB assay; type: functional
SK-BR-3 [9] = assay: Cell cycle arrest in human SK-BR-3 cells assessed as accumulation at S phase at 0.25 uM after 24 hrs using propidium iodide staining by FACS analysis; type: functional
SK-BR-3 [10] = assay: Cell cycle arrest in human SK-BR-3 cells assessed as accumulation at S phase at 5 uM after 3 hrs using propidium iodide staining by FACS analysis; type: functional
UO-31 = assay: Growth inhibition of human UO31 cells after 48 hrs by SRB assay; type: functional
T47D = assay: Growth inhibition of human T47D cells after 48 hrs by SRB assay; type: functional
SK-MEL-5 = assay: Growth inhibition of human SK-MEL-5 cells after 48 hrs by SRB assay; type: functional
SK-BR-3 [11] = assay: Cell cycle arrest in human SK-BR-3 cells assessed as accumulation at S phase at 0.25 uM after 6 hrs using propidium iodide staining by FACS analysis; type: functional
SK-BR-3 [12] = assay: Cell cycle arrest in human SK-BR-3 cells assessed as accumulation at S phase at 0.10 uM after 12 hrs using propidium iodide staining by FACS analysis; type: functional; method in brief: as §1
SW-620 = assay: Growth inhibition of human SW620 cells after 48 hrs by SRB assay; type: functional
LOX IMVI = assay: Growth inhibition of human LOXIMVI cells after 48 hrs by SRB assay; type: functional
HT-29 [13] = assay: Antitumor activity against human HT-29 cells xenografted in BALB/c athymic nu/nu mouse assessed as decrease in tumor weight at 5 mg/kg/day, ip administered 5 times per week for 3 weeks; type: functional, organism-based; method in brief: as §2
SF-295 = assay: Growth inhibition of human SF295 cells after 48 hrs by SRB assay; type: functional
SK-BR-3 [14] = assay: Cell cycle arrest in human SK-BR-3 cells assessed as accumulation at G1 phase at 0.50 uM after 18 hrs using propidium iodide staining by FACS analysis; type: functional; method in brief: as §1
SK-BR-3 [15] = assay: Cell cycle arrest in human SK-BR-3 cells assessed as accumulation at G2/M phase at 0.25 uM after 6 hrs using propidium iodide staining by FACS analysis; type: functional; method in brief: as §1
SK-BR-3 [16] = assay: Cell cycle arrest in human SK-BR-3 cells assessed as accumulation at S phase at 0.25 uM after 18 hrs using propidium iodide staining by FACS analysis; type: functional
[17] = read-out: LC50 (the source's name)

Cc1ccc(C)c(COc2cc(NC(=O)c3ccc4c(c3)OCO4)ccc2N(C)S(C)(=O)=O)c1
growth inhibition (GI) (OVCAR-8): Dose-dependent effect
GI50 (OVCAR-8; OVCAR-8, 48 h): 265 nM
TGI (OVCAR-8; OVCAR-8, 48 h): > 100 µM
CC50 (OVCAR-8; OVCAR-8, 48 h, read-out: LC50 (the source's name)): > 100 µM
growth inhibition (GI) (CAKI-1): Dose-dependent effect
TGI (CAKI-1; CAKI-1, 48 h): > 100 µM
CC50 (CAKI-1; CAKI-1, 48 h, read-out: LC50 (the source's name)): > 100 µM
growth inhibition (GI) (A549): Dose-dependent effect
GI50 (A549; A549, 48 h): 278 nM
TGI (A549; A549, 48 h): 13.6 µM
CC50 (A549; A549, 48 h, read-out: LC50 (the source's name)): > 100 µM
Activity (SK-BR-3 [1]): 17.19%
Activity (SK-BR-3 [2]): 67.14%
growth inhibition (GI) (SK-MEL-28): Dose-dependent effect
GI50 (SK-MEL-28; SK-MEL-28, 48 h): 692 nM
TGI (SK-MEL-28; SK-MEL-28, 48 h): > 100 µM
CC50 (SK-MEL-28; SK-MEL-28, 48 h, read-out: LC50 (the source's name)): > 100 µM
Activity (SK-BR-3 [3]): 67.1%
Activity (SK-BR-3 [4]): 69.09%
Activity (SK-BR-3 [5]): 3.49%
Activity (HT-29 [6]): Active
Activity (SK-BR-3 [7]): 6.73%
Activity (SK-BR-3 [8]): 70.84%
GI50 (NCI/ADR-RES): 56.2 nM
TGI (NCI/ADR-RES): 407 nM
growth inhibition (GI) (NCI/ADR-RES): Dose-dependent effect
CC50 (NCI/ADR-RES; [17]): > 100 µM
GI50 (ACHN): 687 nM
TGI (ACHN): > 100 µM
growth inhibition (GI) (ACHN): Dose-dependent effect
CC50 (ACHN; [17]): > 100 µM
growth inhibition (GI) (M14): Dose-dependent effect
GI50 (M14; M14, 48 h): 75.7 nM
TGI (M14; M14, 48 h): 669 nM
CC50 (M14; M14, 48 h, read-out: LC50 (the source's name)): > 100 µM
growth inhibition (GI) (NCI-H23): Dose-dependent effect
GI50 (NCI-H23; NCI-H23, 48 h): 162 nM
TGI (NCI-H23; NCI-H23, 48 h): > 100 µM
CC50 (NCI-H23; NCI-H23, 48 h, read-out: LC50 (the source's name)): > 100 µM
growth inhibition (GI) (OVCAR-5): Dose-dependent effect
GI50 (OVCAR-5; OVCAR-5, 48 h): 538 nM
TGI (OVCAR-5; OVCAR-5, 48 h): > 100 µM
Activity (SK-BR-3 [9]): 10.87%
Activity (SK-BR-3 [10]): 16.49%
growth inhibition (GI) (UO-31): Dose-dependent effect
GI50 (UO-31; UO-31, 48 h): 395 nM
TGI (UO-31; UO-31, 48 h): > 100 µM
GI50 (T47D): 682 nM
TGI (T47D): > 100 µM
growth inhibition (GI) (T47D): Dose-dependent effect
CC50 (T47D; [17]): > 100 µM
growth inhibition (GI) (SK-MEL-5): Dose-dependent effect
GI50 (SK-MEL-5; SK-MEL-5, 48 h): 253 nM
TGI (SK-MEL-5; SK-MEL-5, 48 h): 1650 nM
CC50 (SK-MEL-5; SK-MEL-5, 48 h, read-out: LC50 (the source's name)): 34.1 µM
Activity (SK-BR-3 [11]): 14.95%
Activity (SK-BR-3 [12]): 8.17%
growth inhibition (GI) (SW-620): Dose-dependent effect
GI50 (SW-620; SW-620, 48 h): 112 nM
TGI (SW-620; SW-620, 48 h): > 100 µM
CC50 (SW-620; SW-620, 48 h, read-out: LC50 (the source's name)): > 100 µM
GI50 (LOX IMVI): 66.6 nM
TGI (LOX IMVI): > 100 µM
growth inhibition (GI) (LOX IMVI): Dose-dependent effect
CC50 (LOX IMVI; [17]): > 100 µM
Activity (HT-29 [13]): Active
growth inhibition (GI) (SF-295): Dose-dependent effect
GI50 (SF-295; SF-295, 48 h): 98.3 nM
TGI (SF-295; SF-295, 48 h): 626 nM
CC50 (SF-295; SF-295, 48 h, read-out: LC50 (the source's name)): > 100 µM
Activity (SK-BR-3 [14]): 61.19%
Activity (SK-BR-3 [15]): 9.32%
Activity (SK-BR-3 [16]): 6.81%
